Assay results reported in PubChem BioAssay AID2373 (NMMLSC, 2010).

Molecular target: Cell division control protein 42 homolog (Homo sapiens) (UniProt P60953)
Experiment: compound effect on Cdc42 GTP saturation binding, late-stage follow-up, mechanism study for Ras-family GTPase inhibitor project, biochemical, Mg buffer, varying GTP (AID 2373)
Details: GST-Cdc42 beads, BODIPY-GTP binding, flow cytometry
Procedure, shortened: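 Assay system: GST-tagged human Cdc42 bound to glutathione beads. Times: 2 min compound preincubation, overnight 4 °C bead loading. Signal: flow cytometry, median bead fluorescence at 530 nm. Read-out basis: fitted GTP Bmax and Kd. Control set: DMSO vehicle.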

Sequence of Cell division control protein 42 homolog (Homo sapiens) (P60953 whole entry, looked up): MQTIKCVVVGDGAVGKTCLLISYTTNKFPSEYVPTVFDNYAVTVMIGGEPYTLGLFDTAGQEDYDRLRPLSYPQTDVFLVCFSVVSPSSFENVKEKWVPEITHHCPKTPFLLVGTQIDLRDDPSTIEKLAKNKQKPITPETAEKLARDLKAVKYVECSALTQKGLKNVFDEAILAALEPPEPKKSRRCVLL

- GTP Bmax with compound (at 10 µM, stronger effect = lower value): 2320
- Kd (measured here: GTP affinity with compound): 16.7 nM
Structure (SMILES): COc1ccc(C2CC(c3ccccc3)=NN2c2ccc(S(N)(=O)=O)cc2)cc1 (configuration not stated)
